Measurements from ChEMBL document CHEMBL1143007, “Synthesis and evaluation of 4/5-hydroxy-2,3-diaryl(substituted)-cyclopent-2-en-1-ones as cis-restricted analogues of combretastatin A-4 as novel anticancer agents” (J Med Chem, 2007).
Values after ≈ are worked out from the molar mass of the structure shown. Active and inactive are the calls of the source. The rule behind the calls is not given here.

Key:
[1] = Cytotoxicity against human ECV304 cells after 72 hrs by MTT assay; type: cell-based, ECV-304; settings: Homo sapiens, ECV-304, 72 h; read-out: IC50
Summary of the method: (§1)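 MTT assay. Cells seeded at 5000-10 000 per well and incubated at 37 °C in CO₂ with compound at 1-100 µg/mL in triplicate wells for 72 h, then MTT added. Absorbance read at 540 nm; % cytotoxicity = 100 × (1 − treated/control). IC50 obtained by nonlinear regression; NA means IC50 above 100 µg/mL.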

ECV-304 [2] = test: Apoptosis in strongly adherent human ECV304 cells at 100 nM assessed as DNA fragmentation; type: functional, cell-based
Summary of the method: (§2)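 ECV304 plated at 2 × 10⁶ cells per 90 mm dish in DMEM with 10% FCS, allowed 5-6 h to reattach, then exposed to 10 nM-1 µM for 24 h in fresh medium; 100 nM positive control. Strongly and loosely adherent cells harvested separately and lysed (1 mM Tris-Cl, 20 mM EDTA pH 8, 1% NP-40).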

HT-29 = test: Cytotoxicity against human HT29 cells after 72 hrs by MTT assay; type: cell-based; settings: Homo sapiens, HT-29, 72 h; read-out: IC50; summary of the method: as §1
L132 = test: Cytotoxicity against human L132 cells after 72 hrs by MTT assay; type: cell-based; settings: Homo sapiens, L132, 72 h; read-out: IC50; summary of the method: as §1
[3] = Mean residence time in iv dosed Swiss Albino mouse plasma; type: ADME, organism-based
Summary of the method: (§3)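 Swiss albino mice (6-8 weeks, ~25 g) dosed intravenously with compound in a cosolvent formulation diluted in 5% dextrose. Blood drawn by orbital bleed under mild ether at 3, 10, 30 min, 1, 2, 4, 6, 8 and 24 h into EDTA, with no more than five bleeds per mouse. Plasma was solvent-extracted and measured by C18 HPLC against an internal standard and a standard curve. Results are mean ± SD, n = 3.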

ECV-304 [4] = test: Apoptosis in strongly adherent human ECV304 cells at 10 nM assessed as DNA fragmentation; type: functional, cell-based; summary of the method: as §2
MIA PaCa-2 = test: Cytotoxicity against human MiaPaCa2 cells after 72 hrs by MTT assay; type: cell-based; settings: Homo sapiens, MIA PaCa-2, 72 h; read-out: IC50; summary of the method: as §1
HEK293 = test: Cytotoxicity against human HEK293 cells after 72 hrs by MTT assay; type: cell-based; settings: Homo sapiens, HEK293, 72 h; read-out: IC50; summary of the method: as §1
[5] = Cmax in iv dosed Swiss Albino mouse plasma; type: ADME, organism-based; parameters: route intravenous; summary of the method: as §3
DU-145 = test: Cytotoxicity against human DU145 cells after 72 hrs by MTT assay; type: cell-based; settings: Homo sapiens, DU-145, 72 h; read-out: IC50; summary of the method: as §1
KB = test: Cytotoxicity against human KB cells after 72 hrs by MTT assay; type: cell-based; settings: Homo sapiens, KB, 72 h; read-out: IC50; summary of the method: as §1
[6] = Aqueous solubility in phosphate buffer at pH 7.4
[7] = Cytotoxicity against human Hep2 cells after 72 hrs by MTT assay; type: cell-based, HEp-2; settings: Homo sapiens, HEp-2, 72 h; read-out: IC50; summary of the method: as §1
[8] = Half life in iv dosed Swiss Albino mouse plasma; type: ADME, organism-based; summary of the method: as §3
ECV-304 [9] = test: Apoptosis in strongly adherent human ECV304 cells at 1000 nM assessed as DNA fragmentation; type: functional, cell-based; summary of the method: as §2
[10] = Clearance in iv dosed Swiss Albino mouse plasma; type: ADME, organism-based; summary of the method: as §3
[11] = Inhibition of tubulin polymerization in bovine brain; parameters: species or system Bos taurus
Summary of the method: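 Compounds were added from DMSO stocks, with final DMSO below 0.4%. A340 was read every 60 s, and the area under the curve was taken as polymer amount, with the control set to 100%. IC50 is the concentration giving 50% inhibition.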

[12] = Cytotoxicity against human PA1 cells after 72 hrs by MTT assay; type: cell-based, PA-1; settings: Homo sapiens, PA-1, 72 h; read-out: IC50; summary of the method: as §1
Mus musculus = test: Volume of distribution in iv dosed Swiss Albino mouse plasma; type: ADME, organism-based; settings: in vivo; summary of the method: as §3
[13] = AUC in iv dosed Swiss Albino mouse plasma; type: ADME, organism-based; summary of the method: as §3
ECV-304 [14] = test: Enhanced mitotic arrest in human ECV304 cells assessed as accumulation at G2/M phase at 1 uM after 24 hrs relative to control; type: functional
Summary of the method: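 ECV304 at 1.5 × 10⁶ cells per 90 mm dish in DMEM with 10% FCS overnight, then 1 µM for 24 h in fresh medium. Cells trypsinised, fixed in ice-cold 70% ethanol, treated with trypsin inhibitor and RNase, and stained with propidium iodide in the dark at 4-10 °C for 1 h. Flow cytometry with low gate at 10% of the G1 peak; G1 and G2/M fractions against untreated control.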

ECV-304 [15] = test: Apoptosis in loosely adherent human ECV304 cells assessed as DNA fragmentation; type: functional, cell-based; summary of the method: as §2
[16] = Cytotoxicity against human primary tumor colon cells; type: cell-based
Homo sapiens = test: Antitumor activity in primary tumor colon xenografted Balb/C athymic nude mouse assessed as decreased tumor volume at 20 mg/kg, iv on day 19; type: functional, organism-based; parameters: dose 20 mg/kg
Summary of the method: (§4)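 PTC colon tumour cells (15 × 10⁶ cells/100 µL) inoculated subcutaneously in Balb/c athymic nude mice aged 6-8 weeks, about 20 g; 3 animals per group. Dosing began at about 500 mm³: 20 mg/kg i.v. once daily for 14 days, cosolvent formulation diluted in 5% dextrose; controls received vehicle. Caliper volume W×W×L×0.4 every fourth day; regression = (1 − treated/control volume) × 100; Dunnett comparison, p < 0.05.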

[17] = Antitumor activity in primary tumor colon xenografted Balb/C athymic nude mouse assessed as decreased tumor volume at 20 mg/kg, iv on day 22 relative to control; type: functional, Homo sapiens; parameters: scale not given: the % may be the effect or the level left; summary of the method: as §4

| Compound | IC50 [1] [µg/mL] | Activity (ECV-304 [2]) | IC50 (HT-29) [µg/mL] | IC50 (L132) [µg/mL] | Activity (ECV-304 [4]) | IC50 (MIA PaCa-2) [µg/mL] | IC50 (HEK293) [µg/mL] | IC50 (DU-145) [µg/mL] | IC50 (KB) [µg/mL] | IC50 [7] [µg/mL] | Activity (ECV-304 [9]) | IC50 [12] [µg/mL] | Activity (ECV-304 [14]) [%] | further results |
| --- | --- | --- | --- | --- | --- | --- | --- | --- | --- | --- | --- | --- | --- | --- |
| COc1ccc(/C=C\c2cc(OC)c(OC)c(OC)c2)cc1O [COMBRETASTATIN A4] | < 1 | inactive | 5 (≈ 15.8 µM) | < 1 | inactive | < 1 | 5.7 (≈ 18 µM) | 57 (≈ 180 µM) | < 1 | 5 (≈ 15.8 µM) | inactive | < 1 | 41 | MRT [3]: 9 min; Cmax [5]: 3830 ng/mL; solubility [6]: 123 µM (≈ 38.8 µg/mL); half-life [8]: 11.4 min; clearance [10]: 4.86 mL/min; IC50 [11]: 0.98 µM; Vdss (Mus musculus): 80.82 mL; AUC [13]: 920 ng·h/mL |
| COc1ccc(C2=C(c3cc(OC)c(OC)c(OC)c3)C(=O)C(O)C2)cc1 (stereo not drawn) | < 1 | inactive | < 1 | < 1 | inactive | < 1 | 6.3 (≈ 17 µM) | > 100 | < 1 | < 1 | inactive | < 1 | 54 | Activity (ECV-304 [15]): Dose-dependent effect |
| COc1ccc(OC)c(C2=C(c3cc(OC)c(OC)c(OC)c3)/C(=N\O)CC2O[Si](C)(C)C(C)(C)C)c1 (stereo not drawn) | 6 (≈ 11.3 µM) |  | 50 (≈ 94.4 µM) | > 100 |  | 1 (≈ 1.89 µM) | 7 (≈ 13.2 µM) | > 100 | > 100 | 7 (≈ 13.2 µM) |  | 8.5 (≈ 16 µM) |  |  |
| COc1cc(C2=C(c3cc(C)c(OC)c(C)c3)C(O)CC2=O)cc(OC)c1OC (stereo not drawn) | > 100 |  | > 100 | > 100 |  | > 100 | > 100 | > 100 | > 100 | > 100 |  | > 100 |  |  |
| COc1ccc(C2=C(c3cc(OC)c(OC)c(OC)c3)CC(O)C2=O)cc1N (stereo not drawn) | > 100 |  | < 1 | 54 (≈ 140 µM) |  | > 100 | > 100 | 41 (≈ 106 µM) | < 1 | 16 (≈ 41.5 µM) |  | 20 (≈ 51.9 µM) |  |  |
| COc1ccc(C2=C(c3cc(OC)c(OC)c(OC)c3)/C(=N\O)C(O)C2)cc1 (stereo not drawn) | < 1 | inactive | < 1 | < 1 | inactive | < 1 | 4.2 (≈ 10.9 µM) | > 100 | < 1 | < 1 | inactive | < 1 | 59 | IC50 [16]: 0.271 µg/mL (≈ 0.703 µM); MRT [3]: 31.8 min; Cmax [5]: 7050 ng/mL; solubility [6]: 360 µM (≈ 139 µg/mL); Activity (ECV-304 [15]): Dose-dependent effect; half-life [8]: 28.2 min; Activity (Homo sapiens): Active; Activity [17]: 45.8%; clearance [10]: 1.15 mL/min; IC50 [11]: 1.75 µM; Vdss (Mus musculus): 46.56 mL; AUC [13]: 3840 ng·h/mL |
| COCOc1cc(C2=C(c3cc(OC)c(OC)c(OC)c3)C(=O)CC2O[Si](C)(C)C(C)(C)C)ccc1OC (stereo not drawn) | 40 (≈ 73.4 µM) |  | 43 (≈ 78.9 µM) | 32 (≈ 58.7 µM) |  | 50 (≈ 91.8 µM) | > 100 | 34 (≈ 62.4 µM) | 33 (≈ 60.6 µM) | 12 (≈ 22 µM) |  | 13.5 (≈ 24.8 µM) |  |  |
| COc1ccc(C2=C(c3cc(OC)c(OC)c(OC)c3)/C(=N\O)CC2OC(C)=O)cc1O (stereo not drawn) | > 100 |  | < 1 | < 1 |  | < 1 | > 6.06 | 23 (≈ 51.9 µM) | < 1 | > 100 |  | < 1 |  |  |
| COc1cc(C2=C(c3ccc(SC)cc3)CC(O)/C2=N/O)cc(OC)c1OC (stereo not drawn) | 57 (≈ 142 µM) |  | 36 (≈ 89.7 µM) | > 100 |  | 40 (≈ 99.6 µM) | 27 (≈ 67.3 µM) | 2.5 (≈ 6.23 µM) | 15 (≈ 37.4 µM) | < 1 |  | 25.3 (≈ 63 µM) |  |  |
| COc1ccc(C2=C(c3cc(OC)c(OC)c(OC)c3)C(=O)C(OC(C)=O)C2)cc1Cl (stereo not drawn) | 3.5 (≈ 7.83 µM) |  | < 1 | < 1 |  | 24 (≈ 53.7 µM) | 60 (≈ 134 µM) | 64 (≈ 143 µM) | 64 (≈ 143 µM) | < 1 |  | > 100 |  |  |
